Hits are enriched below; roughly 2.3% of the tested compounds scored in any of these assays.
TRPC4 block – blocks the mouse TRPC4 cation channel; B-score at 10 µM; HEK293 TRPC4beta/mu-opioid, DAMGO-evoked Fluo4 calcium flux; hits give low values; 0.39% of 300,000 active; AID 2247; Q9QUQ5;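 active = B-score over 3 SD under the library average, no early fluorescence shift, positive overall ratio signal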
Target sequence (Q9QUQ5 whole entry, looked up): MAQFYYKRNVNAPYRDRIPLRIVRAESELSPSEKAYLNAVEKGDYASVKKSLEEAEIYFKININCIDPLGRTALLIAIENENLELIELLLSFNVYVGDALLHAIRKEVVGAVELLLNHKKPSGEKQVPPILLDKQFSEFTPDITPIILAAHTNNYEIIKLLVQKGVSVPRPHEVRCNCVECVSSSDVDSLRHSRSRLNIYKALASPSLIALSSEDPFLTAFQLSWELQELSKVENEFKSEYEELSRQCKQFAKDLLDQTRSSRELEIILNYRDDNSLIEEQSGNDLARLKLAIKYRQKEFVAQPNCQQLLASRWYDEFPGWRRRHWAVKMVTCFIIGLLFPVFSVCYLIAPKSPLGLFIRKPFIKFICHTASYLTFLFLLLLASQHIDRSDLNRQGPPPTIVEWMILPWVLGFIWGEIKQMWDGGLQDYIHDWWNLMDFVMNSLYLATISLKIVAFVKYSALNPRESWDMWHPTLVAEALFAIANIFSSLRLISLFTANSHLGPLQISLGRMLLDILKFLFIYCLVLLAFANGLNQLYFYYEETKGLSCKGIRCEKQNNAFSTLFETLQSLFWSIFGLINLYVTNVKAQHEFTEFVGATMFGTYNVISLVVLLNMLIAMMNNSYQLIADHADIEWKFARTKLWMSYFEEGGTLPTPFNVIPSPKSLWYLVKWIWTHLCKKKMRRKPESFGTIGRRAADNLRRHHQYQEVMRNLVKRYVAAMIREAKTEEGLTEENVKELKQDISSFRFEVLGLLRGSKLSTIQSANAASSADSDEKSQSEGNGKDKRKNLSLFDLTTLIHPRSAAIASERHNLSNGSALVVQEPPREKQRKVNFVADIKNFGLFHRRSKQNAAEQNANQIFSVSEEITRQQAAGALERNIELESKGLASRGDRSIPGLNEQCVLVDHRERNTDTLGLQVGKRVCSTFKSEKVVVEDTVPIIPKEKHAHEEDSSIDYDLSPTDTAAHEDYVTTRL
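material = TRPC4beta/mu-opioid receptor HEK293 cell line | probe or stimulus = sequential submaximal and maximal DAMGO stimulation | compound dosing = one concentration per compound | measured by = Fluo4 Ca2+ flux fluorescence | evaluation = integrated fluorescence ratio relative to baseline, converted to per-well B score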
TRPC6 inhibitor – inhibitors of mouse TRPC6 channel; Q61143; HEK293-TRPC6, membrane potential dye, ACh-evoked depolarization; hits give low values; B-score at 10 µM; 1.1% of 310,000 active; AID 2553;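 active = B-score under library mean minus 3 SD, initial fluorescence not abnormally high, positive integrated signal ratio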;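 also: B-score derived from integrated fluorescence ratio over the kinetic read; more negative B-score means stronger inhibition of depolarization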
TRPC4 PAM – allosteric potentiators of mouse TRPC4 channel; Q9QUQ5; HEK293 TRPC4beta/mu-opioid, DAMGO EC20, Fluo-4 Ca2+ flux; hits give high values; B-score at 10 µM; 0.42% of 310,000 active; AID 2227;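 active = B-score of calcium response area above 5 SD of library B-scores, with initial fluorescence ratio within 5 SD of library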;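 also: B-score of integrated fluorescence ratio over time as area under calcium response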
TRPC4 act – TRPC4 (mouse) channel activation. Q9QUQ5. HEK293 TRPC4beta/mu-opioid, Fluo4 calcium fluorescence; hits give high values. B-score at 10 µM. 0.49% of 310,000 active. AID 2237;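 active = B-score above 5 SD of library B-scores, and initial fluorescence ratio not above library mean plus 5 SD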;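 also: positive B-score marks a calcium rise read as TRPC4 activation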
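Assay system: HEK293 stable line with TRPC4beta plus mu-opioid receptor; schedule: 45 min room-temperature Fluo4 loading, 110 s read; technique: kinetic Fluo4 calcium fluorescence; evaluation: integrated baseline-normalised fluorescence ratio, converted to per-well B score; controls: buffer (low) and maximal DAMGO (high)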
TRPC6 act – activates the mouse TRPC6 cation channel. Q61143. HEK293-TRPC6 membrane potential dye fluorescence; hits give high values. B-score at 10 µM. 0.13% of 310,000 active. AID 2550;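 active = B-score of the integrated fluorescence ratio above library mean plus 3 SD, and starting fluorescence ratio within library mean plus 5 SD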;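 also: higher score means more depolarization so channel activation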
Active calls of the source: *; i = inactive.

SMILES	TRPC4 block	TRPC6 inhibitor	TRPC4 PAM	TRPC4 act	TRPC6 act
CC(C)CN(C(=O)COC(=O)COc1ccc2ccccc2c1)c1c(N)n(Cc2ccccc2)c(=O)[nH]c1=O	i	i	16*	i	i
COc1ccc(CCNC2CCC(c3ccccc3)CC2)cc1 (centres undefined)	i	i	i	104*	i
Cc1oc(-c2ccc(Cl)cc2)nc1CN1CCC(C(=O)NCC2CCCO2)CC1 (centres undefined)	i	i	i	i	i
CCOC(=O)C1=C(C)N=c2s/c(=C/c3cccc([N+](=O)[O-])c3O)c(=O)n2C1c1ccc(OC)cc1OC (centres undefined)	i	-5.2*	i	i	i
CCN(CC)CCNc1nc(SC)nc2sc3c(c12)CCN(C)C3	i	i	i	i	i
Cc1ccc(S(=O)(=O)Nc2ccccc2C(=O)Nc2nc(-c3ccc(F)cc3)cs2)cc1	i	i	i	i	i
COc1ccc(-c2cn(-c3ccc(Cl)cc3)c3[n+]2CCCCC3)cc1	i	i	i	i	i
CCOc1ccc(/C=C2\SC(=S)N(CCC(=O)N(CCO)c3ccccc3)C2=O)cc1	i	i	12*	i	i
O=C(Cn1nnc(-c2cccs2)n1)NCCc1ccccc1	i	i	i	i	i
COCCCNc1nc2c(c(=O)n(Cc3ccc(OC)cc3)c(=O)n2C)n1C	i	i	i	i	i
Cc1[nH][nH]c(=O)c1C(c1ccc(Cl)cc1)c1c(C)[nH][nH]c1=O	i	i	i	i	i
O=c1[nH]c2ccc(NCc3ccc(OCc4ccccc4Cl)cc3)cc2[nH]1	i	i	i	i	i
O=C(NNC(=O)C1CCCCC1)c1ccc(Br)cc1	i	i	i	i	i
CCc1ccc(C)[n+](CC(=O)c2cccs2)c1	i	i	i	i	i
O=C(Cc1ccccc1)NCCCN1CCN(CCCNC(=O)Cc2ccccc2)CC1	i	i	11*	i	i
COC(=O)CCCC1=CC2=CC(=O)C(C)(OC(=O)c3ccc(Cl)nc3)C(=O)C2=CO1 (centres undefined)	i	i	i	i	i
O=C(C1CCCN(Cc2ccncc2)C1)N1CCc2ccccc2C1 (centres undefined)	i	i	i	164*	i
COC(=O)c1ccccc1NC(=O)CCC(=O)N1CC(C)Oc2ccc(C)cc21 (centres undefined)	-8*	i	i	i	i
COC(=O)CC1C(=O)NCCN1C(=S)Nc1ccc(F)cc1 (centres undefined)	i	i	i	i	i
COc1ccc(CCNc2nc(C)nc3c2oc2ccccc23)cc1OC	i	i	i	i	i
c1ccc(OCc2nc3c4c(ncn3n2)-c2ccccc2CC42CCCC2)cc1	i	i	i	i	i
Cc1cc(C)n(C(C)CNC(=O)c2ccc3c(c2)OCO3)n1 (centres undefined)	i	i	i	i	i
Cc1ccc(-n2cnn(-c3ccc([N+](=O)[O-])cc3[N+](=O)[O-])c2=O)cc1	-6*	i	i	i	i
CCC1CCCCN1CCN1C(=O)C2C(C(=O)Nc3ccc(OC)cc3)C3C=CC2(O3)C1C(=O)NC1CCCCC1 (centres undefined)	-6*	i	i	i	i
CN(C)CCOc1cccc(Cl)c1	i	i	i	i	i
SMILES	TRPC4 block	TRPC6 inhibitor	TRPC4 PAM	TRPC4 act	TRPC6 act
COc1cccc(O)c1CN1CCCC(C(=O)c2cccc(C(F)(F)F)c2)C1 (centres undefined)	-7*	i	i	i	i
COc1ccc(OC)c(CC(=O)N2CCc3cc(OC)c(OC)cc3C2)c1	i	i	i	i	i
CNC(=S)N(CCCN(C)C)Cc1cc2cc3c(cc2[nH]c1=O)OCCO3	i	i	i	i	i
CCc1cc(OCCN2C(=O)NC(C)(C)C2=O)ccc1Cl	i	i	14*	i	i
O=C(c1ccc(Cl)c(Cl)c1)N1CCN(c2ccccn2)CC1	i	i	i	i	i
O=C(c1cncc(Br)c1)N1CCN(S(=O)(=O)c2ccc(Cl)cc2)CC1	i	i	i	i	i
C=CCNCCCCOc1cccc(Br)c1	i	i	13*	i	i
COc1ccc2ccccc2c1/C=N/NC(=O)c1cccc(Br)c1	i	i	i	i	i
COc1c(C)cc(C(=O)C2CCCN(Cc3cccc4nccnc34)C2)cc1C (centres undefined)	i	i	i	110*	i
Cc1ccc(N/C(N)=N/c2nc(C)cc(C)n2)cc1	i	i	i	i	i
CCCOc1ccc(C(=O)NNC(=S)NC(=O)CC)cc1	i	i	i	46*	i
CCn1cc(CN2CCC(n3nccc3NC(=O)CCc3ccccc3)CC2)cn1	i	i	i	73*	i
CCOC(=O)/C(=N\Nc1ccc(C(C)=O)cc1)c1csc(Nc2ccccc2)n1	i	i	i	i	i
COCCn1cnnc1SCC(=O)Nc1ccc(Br)cc1F	i	i	i	i	i
Cc1ccc2c(C)c(C(=O)N(Cc3cccs3)C3CCS(=O)(=O)C3)oc2c1 (centres undefined)	i	i	i	61*	i
Cc1c(C(=O)NCC(c2ccco2)N(C)C)oc2c(Cl)cccc12 (centres undefined)	-8*	i	i	i	i
COC(=O)c1sc(NC(=S)NC(=O)c2ccccc2C)nc1C	i	i	i	49*	i
O=C(CSCc1ccccc1Br)NNC(=S)NCc1ccco1	i	i	i	i	i
COC(=O)[C@H](Cc1ccccc1)NC(=O)c1ccc2ccccc2n1	i	i	16*	i	i
COc1cc(OC)c(CN2CCC(Cc3ccccc3)CC2)cc1Br	i	i	i	108*	i
